T1: YchF (YchFE.coli) (Escherichia coli, UniProt P0ABU2)
T1 sequence (P0ABU2 1-363): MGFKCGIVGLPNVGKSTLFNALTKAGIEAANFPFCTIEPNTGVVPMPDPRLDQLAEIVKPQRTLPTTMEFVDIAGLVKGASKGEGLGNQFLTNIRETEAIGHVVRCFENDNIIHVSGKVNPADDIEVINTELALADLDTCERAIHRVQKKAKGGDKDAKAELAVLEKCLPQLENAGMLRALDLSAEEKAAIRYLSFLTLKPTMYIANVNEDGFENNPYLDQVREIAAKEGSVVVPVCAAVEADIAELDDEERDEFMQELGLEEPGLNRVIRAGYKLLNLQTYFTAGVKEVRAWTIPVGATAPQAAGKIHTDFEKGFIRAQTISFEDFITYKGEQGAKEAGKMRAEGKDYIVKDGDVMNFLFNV

B1: N-terminally His-tagged YchF from Escherichia coli (enzyme)
chain: T1 sequence (P0ABU2 1-363)

Columns and labels:
YchF (YchFE.coli) = molecular target: T1, YchF (YchFE.coli); assay: equilibrium titration, intrinsic tryptophan fluorescence; assay type: binding
How it was run: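 Purified E. coli YchF in TAKM7 (50 mM Tris-Cl 7.5, 70 mM NH4Cl, 30 mM KCl, 7 mM MgCl2) titrated with nucleotides. Intrinsic fluorescence recorded in a stirred quartz cuvette: excitation 280 nm (2 nm slit), emission 295–400 nm in 1 nm steps (5 nm slits). With triphosphates, scans started immediately without equilibration. Spectra corrected against nucleotide titration into buffer alone.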

[1] = molecular target: 70S ribosome from E. coli, purified (E. coli); assay: co-sedimentation

Molecule	Kd (YchF (YchFE.coli))	Kd [1]	stoichiometry N [1]
Nc1nc2c(ncn2[C@@H]2O[C@H](COP(=O)(O)OP(=O)(O)OP(=O)(O)O)[C@@H](O)[C@H]2O)c(=O)[nH]1 [GTP]	206 ± 5 µM		
Nc1ncnc2c1ncn2[C@@H]1O[C@H](COP(=O)(O)OP(=O)(O)O)[C@@H](O)[C@H]1O [ADP]	14 ± 5 µM		
Nc1ncnc2c1ncn2[C@@H]1O[C@H](COP(=O)(O)OP(=O)(O)NP(=O)(O)O)[C@@H](O)[C@H]1O [ADPNP]	9 ± 8 µM		
Nc1nc2c(ncn2[C@@H]2O[C@H](COP(=O)(O)OP(=O)(O)O)[C@@H](O)[C@H]2O)c(=O)[nH]1 [GDP]	151 ± 38 µM		
B1		3.3 µM	0.3 YchF per 70S

Reference: PMC3583859 (RNA Biology, 2012)
